# Measured values from ChEMBL document CHEMBL1122744, “2-Chloroethyl (methylsulfonyl)methanesulfonate and related (methylsulfonyl)methanesulfonates. Antineoplastic activity in vivo” (J Med Chem, 1984).
# Assays:
# Mus musculus [1] = experiment: Change in weight by day 5, obtained by subtracting treated groups of animals minus control groups of animals at dose 22 mg/kg in exp3.; type: functional
# In short: (§1)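 Mice were inoculated ip with 10^6 P388 leukemia cells on day 0 and weighed 19–22 g that day. Compound was given ip once daily on days 1–5, within about 5 min of preparing the solution or suspension, to groups of six (occasionally five). Thirty inoculated untreated mice served as controls. The value is the average weight change of treated mice minus that of controls on day 5.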
# Mus musculus [2] = experiment: Change in weight by day 5, obtained by subtracting treated groups of animals minus control groups of animals at dose 22 mg/kg in exp6; type: functional; in short: as §1
# Mus musculus [3] = experiment: Change in weight by day 5, obtained by subtracting treated groups of animals minus control groups of animals at dose 33 mg/kg in exp2.; type: functional; in short: as §1
# Mus musculus [4] = experiment: Change in weight by day 5, obtained by subtracting treated groups of animals minus control groups of animals at dose 33 mg/kg in exp3.; type: functional; in short: as §1
# Mus musculus [5] = experiment: Change in weight by day 5, obtained by subtracting treated groups of animals minus control groups of animals at dose 33 mg/kg in exp6; type: functional; in short: as §1
# Mus musculus [6] = experiment: Change in weight by day 5, obtained by subtracting treated groups of animals minus control groups of animals at dose 33 mg/kg in exp7; type: functional; in short: as §1
# Mus musculus [7] = experiment: Mortality by day 5 expressed as number of mice died to the total treated at dose 150 mg/kg in exp2; 5/5; type: ADME, organism-based; design: dose 150 mg/kg; details: in vivo
# Mus musculus [8] = experiment: Median survival time of the treated control groups, in which there are no 30-day survivors at dose 100 mg/kg in exp8; type: functional
# Mus musculus [9] = experiment: Mortality by day 5 expressed as number of mice died to the total treated at dose 75 mg/kg in exp2; 0/5; type: ADME, organism-based; design: dose 75 mg/kg; details: in vivo
# Mus musculus [10] = experiment: Mortality by day 5 expressed as number of mice died to the total treated at dose 200 mg/kg in exp8; 6/6; type: ADME, organism-based; design: dose 200 mg/kg; details: in vivo
# Mus musculus [11] = experiment: Mortality by day 5 expressed as number of mice died to the total treated at dose 22 mg/kg in exp5; 0/6; type: ADME, organism-based; design: dose 22 mg/kg; details: in vivo
# Mus musculus [12] = experiment: Mortality by day 5 expressed as number of mice died to the total treated at dose 33 mg/kg in exp3; 0/5; type: ADME, organism-based; design: dose 33 mg/kg; details: in vivo
# Mus musculus [13] = experiment: Mortality by day 5 expressed as number of mice died to the total treated at dose 33 mg/kg in exp4; 0/6; type: ADME, organism-based; design: dose 33 mg/kg; details: in vivo
# Mus musculus [14] = experiment: Mortality by day 5 expressed as number of mice died to the total treated at dose 50 mg/kg in exp1; 0/5; type: ADME, organism-based; design: dose 50 mg/kg; details: in vivo
# Mus musculus [15] = experiment: Mortality by day 5 expressed as number of mice died to the total treated at dose 50 mg/kg in exp5; 0/6; type: ADME, organism-based; design: dose 50 mg/kg; details: in vivo
# Mus musculus [16] = experiment: Mortality by day 5 expressed as number of mice died to the total treated at dose 50 mg/kg in exp6; 0/6; type: ADME, organism-based; design: dose 50 mg/kg; details: in vivo
# Mus musculus [17] = experiment: Median survival time of the treated control groups, in which there are no 30-day survivors at dose 33 mg/kg in exp6; type: functional
# Mus musculus [18] = experiment: Median survival time of the treated control groups, in which there are no 30-day survivors at dose 50 mg/kg in exp1; type: functional
# Mus musculus [19] = experiment: Median survival time of the untreated control groups, in which there are no 30-day survivors at dose 50 mg/kg in exp5; type: functional
# Mus musculus [20] = experiment: Median survival time of the untreated control groups, in which there are no 30-day survivors at dose 22 mg/kg in exp7; type: functional
# Mus musculus [21] = experiment: Median survival time of the untreated control groups, in which there are no 30-day survivors at dose 33 mg/kg in exp2; type: functional
# Mus musculus [22] = experiment: Median survival time of the untreated control groups, in which there are no 30-day survivors at dose 33 mg/kg in exp4; type: functional
# Mus musculus [23] = experiment: Median survival time of the untreated control groups, in which there are no 30-day survivors at dose 33 mg/kg in exp6; type: functional
# Mus musculus [24] = experiment: Median survival time of the untreated control groups, in which there are no 30-day survivors at dose 50 mg/kg in exp1; type: functional
# Mus musculus [25] = experiment: Median survival time of the untreated control groups, in which there are no 30-day survivors at dose 100 mg/kg in exp2; type: functional
# Mus musculus [26] = experiment: Median survival time of the untreated control groups, in which there are no 30-day survivors at dose 100 mg/kg in exp8; type: functional
# Mus musculus [27] = experiment: Median survival time of the untreated control groups, in which there are no 30-day survivors at dose 15 mg/kg in exp3; type: functional
# Mus musculus [28] = experiment: Median survival time of the untreated control groups, in which there are no 30-day survivors at dose 22 mg/kg in exp3; type: functional
# [29] = Ratio of median survival times for non-survivors at dose 75 mg/kg in exp2; type: functional
# [30] = Ratio of number of 30-day survivors to the total treated mice at dose 33 mg/kg in exp4; 1/6; type: functional
# [31] = Ratio of number of 30-day survivors to the total treated mice at dose 50 mg/kg in exp2; 2/5; type: functional
# [32] = Ratio of number of 30-day survivors to the total treated mice at dose 50 mg/kg in exp5; 3/6; type: functional
# [33] = Ratio of number of 60-day survivors to the total treated mice at dose 50 mg/kg in exp1; 2/6; type: functional
# [34] = Ratio of number of 60-day survivors to the total treated mice at dose 50 mg/kg in exp4; 6/6; type: functional
# [35] = Ratio of number of 60-day survivors to the total treated mice at dose 50 mg/kg in exp8; 2/6; type: functional
# [36] = Ratio of median survival times for non-survivors at dose 150 mg/kg in exp2; t= toxic; type: ADME, organism-based; design: dose 150 mg/kg; details: in vivo
# In short: (§2)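 Mice were inoculated ip with 10^6 P388 leukemia cells on day 0. Groups of six (occasionally five) were dosed ip qd on days 1–5 with fresh suspensions; 30 mice served as untreated controls. Deaths were recorded daily up to day 60. T/C% compares the median survival of treated non-survivors (<60 days) with the control median. Medians used grouped data when there were no 30-day survivors, otherwise ungrouped data. t = toxic.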
# [37] = Ratio of median survival times for non-survivors at dose 200 mg/kg in exp1; t= toxic; type: ADME, organism-based; design: dose 200 mg/kg; details: in vivo; in short: as §2
# [38] = Ratio of median survival times for non-survivors at dose 22 mg/kg in exp6; type: functional
# [39] = Ratio of median survival times for non-survivors at dose 50 mg/kg in exp1; type: functional; design: unit: %; in short: as §2
# Mus musculus [40] = experiment: Mortality by day 5 expressed as number of mice died to the total treated at dose 33 mg/kg in exp2; 0/5; type: ADME, organism-based; design: dose 33 mg/kg; details: in vivo
# [41] = Ratio of median survival times for non-survivors at dose 22 mg/kg in exp4
# [42] = Number of 30-day survivors at dose 50 mg/kg in exp7*-one death on 6th day, one death on 27th day & four 30 day survivors; 4/6
# Mus musculus [43] = experiment: Change in weight by day 5, obtained by subtracting treated groups of animals minus control groups of animals at dose 22 mg/kg in exp4.
smiles,measurement,setting,value
CS(=O)(=O)CS(=O)(=O)OCCCl,Change in weight,Mus musculus [1],-1.3
same,Change in weight,Mus musculus [2],-1.4
same,Change in weight,Mus musculus [3],-2.5
same,Change in weight,Mus musculus [4],-2.8
same,Change in weight,Mus musculus [5],-2.1
same,Change in weight,Mus musculus [6],-2.4
same,Mortality,Mus musculus [7],5
same,Median survival time,Mus musculus [8],6
same,Mortality,Mus musculus [9],0
same,Mortality,Mus musculus [10],6
same,Mortality,Mus musculus [11],0
same,Mortality,Mus musculus [12],0
same,Mortality,Mus musculus [13],0
same,Mortality,Mus musculus [14],0
same,Mortality,Mus musculus [15],0
same,Mortality,Mus musculus [16],0
same,Median survival time,Mus musculus [17],23.3
same,Median survival time,Mus musculus [18],31.5
same,Median survival time,Mus musculus [19],12
same,Median survival time,Mus musculus [20],10.7
same,Median survival time,Mus musculus [21],11.2
same,Median survival time,Mus musculus [22],10.5
same,Median survival time,Mus musculus [23],13
same,Median survival time,Mus musculus [24],11.2
same,Median survival time,Mus musculus [25],11.2
same,Median survival time,Mus musculus [26],11
same,Median survival time,Mus musculus [27],11.1
same,Median survival time,Mus musculus [28],11.1
same,Ratio,[29],156
same,Ratio,[30],1
same,Ratio,[31],2
same,Ratio,[32],3
same,Ratio,[33],2
same,Ratio,[34],6
same,Ratio,[35],2
same,Ratio,[36],Toxic
same,Ratio,[37],Toxic
same,Ratio,[38],160
same,Ratio,[39],281
same,Mortality,Mus musculus [40],0
same,Ratio,[41],180
same,30-day survivors,[42],4
same,Change in weight,Mus musculus [43],-1.2
